Experimental data taken from ChEMBL document CHEMBL4619701, “Neutral analogs of the heat shock protein 70 (Hsp70) inhibitor, JG-98” (Bioorg Med Chem Lett, 2020).

Columns and labels:
MCF7 [1] = assay: Antiproliferative activity against human MCF7 cells assessed as cell growth inhibition; format: functional, cell-based
PC-3 [2] = assay: Antiproliferative activity against human PC3 cells assessed as cell growth inhibition; format: functional, cell-based
CWR22R [3] = assay: Antiproliferative activity against human 22Rv1 cells assessed as cell growth inhibition; format: functional, cell-based
PC-3 [4] = assay: Potency index, ratio of JG-98 IC50 to compound IC50 for human PC3 cells; format: functional
CWR22R [5] = assay: Inhibition of HSP70 in human 22Rv1 cells assessed as reduction in CDK4 protein level at 0.3 to 5 uM measured after 24 hrs by Western blot analysis; format: cell-based
In short: (§1)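 22Rv1 cells were treated for 24 h at the indicated concentrations, then lysed and analysed by western blot for the named protein. Blots are representative of at least two independent experiments. Quantifications are averages of at least two independent experiments, with error bars as S.E.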

CWR22R [6] = assay: Inhibition of HSP70 in human 22Rv1 cells assessed as reduction in c-Raf1 protein level at 0.3 to 5 uM measured after 24 hrs by Western blot analysis; format: cell-based; in short: as §1
CWR22R [7] = assay: Inhibition of HSP70 in human 22Rv1 cells assessed as reduction in Akt-1 protein level at 0.3 to 5 uM measured after 24 hrs by Western blot analysis; format: cell-based; in short: as §1
[8] = Inhibition of HSP70 in human 22Rv1 cells assessed as induction of heat shock response by measuring HSP90 level at 0.3 to 5 uM measured after 24 hrs by Western blot analysis; format: cell-based; conditions: cwr22r; in short: as §1
MCF7 [9] = assay: Potency index, ratio of JG-98 IC50 to compound IC50 for human MCF7 cells; format: functional
CWR22R [10] = assay: Inhibition of HSP70 in human 22Rv1 cells assessed as reduction in HuR protein level at 0.3 to 5 uM measured after 24 hrs by Western blot analysis; format: cell-based; in short: as §1
CWR22R [11] = assay: Potency index, ratio of JG-98 IC50 to compound IC50 for human 22Rv1 cells; format: functional
[12] = Inhibition of HSP70 in human 22Rv1 cells assessed as induction of heat shock response by measuring HSP72 level measured after 24 hrs by Western blot analysis; format: cell-based; conditions: cwr22r; in short: as §1

CCn1c(=O)/c(=C2\Sc3ccc(C)cc3N2C)s/c1=C\c1ccncc1Nc1ccccc1Cl
IC50 (MCF7 [1]): 650 nM | IC50 (PC-3 [2]): 500 nM | IC50 (CWR22R [3]): 350 nM

CCn1c(=O)/c(=C2\Sc3ccccc3N2C)s/c1=C\c1ccncc1Nc1ccccc1Cl
IC50 (MCF7 [1]): 750 nM | IC50 (PC-3 [2]): 780 nM | IC50 (CWR22R [3]): 460 nM

CCn1c(=O)/c(=C2\Sc3ccccc3N2C)s/c1=C\c1ccncc1Nc1ccccc1C
IC50 (MCF7 [1]): 990 nM | IC50 (PC-3 [2]): 1200 nM | IC50 (CWR22R [3]): 470 nM

c1ccc(Nc2nc(-c3nc4ccccc4s3)cs2)nc1
IC50 (MCF7 [1]): 3600 nM | IC50 (PC-3 [2]): 6700 nM | IC50 (CWR22R [3]): 3200 nM

CCn1c(=O)/c(=C2\Sc3ccc(OC)cc3N2C)s/c1=C\c1ccncc1Nc1ccccc1Cl
IC50 (MCF7 [1]): 710 nM | IC50 (PC-3 [2]): 760 nM | IC50 (CWR22R [3]): 500 nM

c1ccc(Nc2nc(-c3nc4ccccc4s3)cs2)cc1
IC50 (MCF7 [1]): 7600 nM | IC50 (PC-3 [2]): 5500 nM | IC50 (CWR22R [3]): 6900 nM

CCn1c(=O)/c(=C2\Sc3ccc(C)cc3N2C)s/c1=C\c1ccncc1Nc1ccccc1F
IC50 (MCF7 [1]): 100 nM | Ratio IC50 (PC-3 [4]): 7 - 10 | inhibition (CWR22R [5]): 50% | inhibition (CWR22R [6]): 50% | inhibition (CWR22R [7]): 50% | inhibition (INH) [8]: Not Active | Ratio IC50 (MCF7 [9]): 7 - 10 | IC50 (PC-3 [2]): 70 nM | inhibition (CWR22R [10]): 50% | Ratio IC50 (CWR22R [11]): 7 - 10 | IC50 (CWR22R [3]): 150 nM | inhibition (INH) [12]: Not Active

CCn1c(=O)/c(=C2\Sc3cc(F)ccc3N2C)s/c1=C\c1ccncc1Nc1ccccc1F
IC50 (MCF7 [1]): 230 nM | IC50 (PC-3 [2]): 260 nM | IC50 (CWR22R [3]): 150 nM

CCn1c(=O)/c(=C2\Sc3ccccc3N2C)s/c1=C\c1ccncc1Nc1cc(F)ccc1F
IC50 (MCF7 [1]): 1500 nM | IC50 (PC-3 [2]): 1200 nM | IC50 (CWR22R [3]): 1100 nM

CCc1ccc2c(c1)S/C(=c1/s/c(=C\c3ccncc3Nc3ccccc3F)n(CC)c1=O)N2C
IC50 (MCF7 [1]): 1200 nM | IC50 (PC-3 [2]): 2200 nM | IC50 (CWR22R [3]): 1200 nM

CCn1c(=O)/c(=C2\Sc3ccc(OC)cc3N2C)s/c1=C\c1ccncc1Nc1ccccc1F
IC50 (MCF7 [1]): 130 nM | IC50 (PC-3 [2]): 100 nM | IC50 (CWR22R [3]): 190 nM

COc1ccc(Cl)c(Nc2cccc(-c3nc4ccccc4s3)c2)c1
IC50 (MCF7 [1]): 710 nM | IC50 (PC-3 [2]): 2200 nM | IC50 (CWR22R [3]): 2100 nM

CCn1c(=O)/c(=C2\Sc3cc(F)ccc3N2C)s/c1=C\c1ccncc1Nc1ccccc1Cl
IC50 (MCF7 [1]): 1300 nM | IC50 (PC-3 [2]): 1200 nM | IC50 (CWR22R [3]): 490 nM

CCn1c(=O)/c(=C2\Sc3cc(F)ccc3N2C)s/c1=C\c1ccncc1Nc1ccccc1C
IC50 (MCF7 [1]): 1300 nM | IC50 (PC-3 [2]): 2300 nM | IC50 (CWR22R [3]): 2300 nM

CCn1c(=O)/c(=C2\Sc3ccc(C)cc3N2C)s/c1=C\c1ccncc1Nc1ccccc1C
IC50 (MCF7 [1]): 400 nM | IC50 (PC-3 [2]): 330 nM | IC50 (CWR22R [3]): 480 nM

CCn1c(=O)/c(=C2\Sc3ccccc3N2C)s/c1=C\c1ccncc1Nc1cc(C)ccc1C
IC50 (MCF7 [1]): 1700 nM | IC50 (PC-3 [2]): 2000 nM | IC50 (CWR22R [3]): 1800 nM

CCn1c(=O)/c(=C2\Sc3ccc(OC)cc3N2C)s/c1=C\c1ccncc1Nc1ccccc1C
IC50 (MCF7 [1]): 420 nM | IC50 (PC-3 [2]): 370 nM | IC50 (CWR22R [3]): 410 nM

CCn1c(=O)/c(=C2\Sc3ccccc3N2C)s/c1=C\c1ccncc1Nc1ccccc1F
IC50 (MCF7 [1]): 330 nM | IC50 (PC-3 [2]): 360 nM | IC50 (CWR22R [3]): 300 nM

c1ccc(Nc2cccc(-c3nc4ccccc4s3)c2)nc1
IC50 (MCF7 [1]): 13000 nM | IC50 (PC-3 [2]): 4800 nM | IC50 (CWR22R [3]): 13000 nM
